Calls of active or inactive are those of the source. The rule behind the calls is not given here.
Legend:
[1] = biological target: Acyl-CoA (8-3)-desaturase (Homo sapiens) (UniProt O60427); experiment: Inhibition of delta-5 desaturase
[2] = biological target: T1, Acyl-CoA 6-desaturase (Homo sapiens) (UniProt O95864); experiment: Inhibition of delta-6 desaturase
T1 sequence (whole entry): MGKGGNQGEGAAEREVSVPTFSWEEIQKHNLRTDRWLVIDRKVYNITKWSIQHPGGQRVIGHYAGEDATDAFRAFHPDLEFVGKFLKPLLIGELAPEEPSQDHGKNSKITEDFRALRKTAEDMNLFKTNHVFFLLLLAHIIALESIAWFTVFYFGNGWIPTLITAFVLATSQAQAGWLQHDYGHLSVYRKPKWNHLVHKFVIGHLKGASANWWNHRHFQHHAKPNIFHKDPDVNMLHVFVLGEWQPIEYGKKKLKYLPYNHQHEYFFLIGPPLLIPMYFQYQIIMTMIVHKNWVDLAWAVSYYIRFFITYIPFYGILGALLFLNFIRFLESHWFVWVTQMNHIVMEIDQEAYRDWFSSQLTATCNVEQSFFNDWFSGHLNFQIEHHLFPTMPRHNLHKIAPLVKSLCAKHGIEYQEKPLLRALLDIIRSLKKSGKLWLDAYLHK

Acyl-CoA desaturase 1 [3] = biological target: T2, Acyl-CoA desaturase 1 (Rattus norvegicus, UniProt P07308); experiment: Inhibition of rat SCD1 in rat liver microsome
T2 sequence (P07308 whole entry): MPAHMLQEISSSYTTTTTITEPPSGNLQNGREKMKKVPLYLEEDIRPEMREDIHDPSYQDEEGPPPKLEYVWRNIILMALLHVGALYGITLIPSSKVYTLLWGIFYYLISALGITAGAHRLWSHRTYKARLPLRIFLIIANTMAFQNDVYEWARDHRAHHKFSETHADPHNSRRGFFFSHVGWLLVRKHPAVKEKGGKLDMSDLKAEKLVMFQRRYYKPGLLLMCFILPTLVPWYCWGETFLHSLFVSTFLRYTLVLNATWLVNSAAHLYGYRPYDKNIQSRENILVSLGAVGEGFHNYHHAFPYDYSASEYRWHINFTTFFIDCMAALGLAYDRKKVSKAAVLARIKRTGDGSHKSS

Stearoyl-CoA desaturase = biological target: T3, Stearoyl-CoA desaturase (Homo sapiens, UniProt O00767); experiment: Inhibition of SCD1 in human HepG2 cells; assay type: cell-based
T3 sequence (O00767 whole entry): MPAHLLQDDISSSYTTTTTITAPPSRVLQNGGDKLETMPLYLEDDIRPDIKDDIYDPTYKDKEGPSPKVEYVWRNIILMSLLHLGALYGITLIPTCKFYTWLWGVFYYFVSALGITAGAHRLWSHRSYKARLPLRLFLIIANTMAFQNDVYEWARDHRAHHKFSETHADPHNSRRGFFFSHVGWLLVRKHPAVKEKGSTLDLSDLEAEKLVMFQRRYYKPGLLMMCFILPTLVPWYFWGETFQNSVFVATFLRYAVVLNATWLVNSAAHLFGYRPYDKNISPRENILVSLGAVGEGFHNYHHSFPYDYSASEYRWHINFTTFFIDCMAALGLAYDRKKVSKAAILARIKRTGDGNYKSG

[4] = Ratio of drug uptake in liver to adipose tissue in C57BL/6 mouse at 10 mg/kg, po after 6 hrs; assay type: ADME, organism-based, C57BL6; design: dose 10 mg/kg, route oral; conditions: in vivo
Outline: (§1)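 Single oral dose of 10 mg/kg in 0.5% methocel given to C57BL6 mice on normal chow. Drug levels measured 6 h post-dose in liver, white adipose, skin and Harderian glands. Liver/tissue fold selectivity taken from these levels.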

[5] = Ratio of drug uptake in liver to skin in C57BL/6 mouse liver at 10 mg/kg, po after 6 hrs; assay type: ADME, organism-based, C57BL6; design: dose 10 mg/kg, route oral; conditions: in vivo; outline: as §1
Acyl-CoA desaturase 1 [6] = biological target: T2, Acyl-CoA desaturase 1; experiment: Inhibition of SCD1 in rat Hep cells; assay type: cell-based
Outline: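 Whole-cell SCD1 inhibition measured in rat hepatocytes, which express OATP transporters, in the presence of 10% fetal bovine serum; IC50 determined.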

HepG2 [7] = experiment: Ratio of IC50 for SCD1 in human HepG2 cells to IC50 for SCD1 in rat Hep cells; assay type: cell-based
Outline: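 Fold shift computed as hHepG2 whole-cell IC50 over rat hepatocyte IC50.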

HepG2 [8] = experiment: Ratio of IC50 for SCD1 in human HepG2 cells to IC50 for rat SCD1; assay type: cell-based
Outline: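 Fold shift computed as hHepG2 whole-cell IC50 over the SCD1-induced rat liver microsomal enzyme IC50.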

[9] = Apparent permeability across pig LLC-PK1 cells; assay type: ADME, cell-based, Sus scrofa
Mus musculus [10] = experiment: Inhibition of SCD1 activity in high carbohydrate diet fed C57BL/6 mouse assessed as reduction in conversion of [1-14C]stearic acid to [1-14C]oleic acid at 60 mg/kg, po after 3 hrs; assay type: functional, organism-based; design: dose 60 mg/kg; conditions: C57BL6
Outline: (§2)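 Mouse liver PD assay in C57BL6 mice on a high carbohydrate diet, n = 5/group. Compound given orally in 0.5% methocel. At 1 h, [1-14C]-stearic acid in 60% aqueous PEG 200 given iv. Livers harvested 2 h after tracer. Lipids hydrolyzed; SCD1 activity index = 14C-oleic/14C-stearic acid ratio.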

[11] = Drug uptake in C57BL/6 mouse liver at 60 mg/kg, po after 3 hrs; assay type: ADME, organism-based, C57BL6; design: dose 60 mg/kg, route oral; conditions: read-out: Drug uptake
Outline: (§3)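 Drug levels in liver and plasma measured in the mouse liver PD study. C57BL6 mice on a high carbohydrate diet received an oral dose in 0.5% methocel. Samples were taken 3 h post-dose, with livers harvested 2 h after iv [1-14C]-stearic acid tracer.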

[12] = Plasma concentration in C57BL/6 mouse at 60 mg/kg, po after 3 hrs; assay type: ADME, organism-based, C57BL6; design: dose 60 mg/kg, route oral; outline: as §3
[13] = AUC (0 to 24 hrs) in C57BL/6 mouse at 10 mg/kg, po; assay type: ADME, organism-based, C57BL6; design: time < 24 hr, dose 10 mg/kg, route oral; conditions: whole blood
Outline: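 Oral gavage, 10 mg/kg in 0.5% methocel, to C57BL6 mice; whole blood exposure measured over 0–24 h as AUC.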

[14] = Drug uptake in C57BL/6 mouse liver at 10 mg/kg, po after 6 hrs; assay type: ADME, organism-based, C57BL6; design: dose 10 mg/kg, route oral; conditions: read-out: Drug uptake; outline: as §1
[15] = Ratio of drug uptake in liver to harderian glands in C57BL/6 mouse at 10 mg/kg, po after 6 hrs; assay type: ADME, organism-based, C57BL6; design: dose 10 mg/kg, route oral; conditions: in vivo; outline: as §1
[16] = Drug uptake in C57BL/6 mouse adipose tissue at 10 mg/kg, po after 6 hrs; assay type: ADME, organism-based, C57BL6; design: dose 10 mg/kg, route oral; conditions: in vivo; outline: as §1
Mus musculus [17] = experiment: Inhibition of SCD1 activity in high carbohydrate diet fed C57BL/6 mouse assessed as reduction in conversion of [1-14C]stearic acid to [1-14C]oleic acid at 30 mg/kg, po after 3 hrs; assay type: functional; conditions: C57BL6, 3 h; outline: as §2
[18] = Drug uptake in C57BL/6 mouse liver at 30 mg/kg, po after 3 hrs; assay type: ADME, organism-based, C57BL6; design: dose 30 mg/kg, route oral; conditions: read-out: Drug uptake; outline: as §3
[19] = Plasma concentration in C57BL/6 mouse at 30 mg/kg, po after 3 hrs; assay type: ADME, organism-based, C57BL6; design: dose 30 mg/kg, route oral; outline: as §3

Chain of Acyl-CoA (8-3)-desaturase (Homo sapiens) (O60427 whole entry, looked up): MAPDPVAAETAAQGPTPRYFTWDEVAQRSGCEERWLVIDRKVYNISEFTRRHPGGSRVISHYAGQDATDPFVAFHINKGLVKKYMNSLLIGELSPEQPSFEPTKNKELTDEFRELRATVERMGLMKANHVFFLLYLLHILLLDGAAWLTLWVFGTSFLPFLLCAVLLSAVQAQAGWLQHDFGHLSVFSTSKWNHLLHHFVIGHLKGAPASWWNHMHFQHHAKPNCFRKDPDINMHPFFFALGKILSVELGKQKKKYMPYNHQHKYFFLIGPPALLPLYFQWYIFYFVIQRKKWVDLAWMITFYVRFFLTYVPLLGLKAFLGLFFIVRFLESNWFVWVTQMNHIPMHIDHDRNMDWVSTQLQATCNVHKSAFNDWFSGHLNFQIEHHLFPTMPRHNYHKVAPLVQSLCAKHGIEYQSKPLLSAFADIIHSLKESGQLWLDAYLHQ

Row | Compound | inhibition [1] | inhibition [2] | IC50 (Acyl-CoA desaturase 1 [3]) [nM] | IC50 (Stearoyl-CoA desaturase) [nM] | also measured
1 | FC(F)(F)c1ccccc1OC1CCN(c2ncnc3[nH]cnc23)CC1 | inactive | inactive |  |  | 
2 | FC(F)(F)c1ccccc1OC1CCN(c2ncc3nc[nH]c3n2)CC1 | inactive | inactive |  |  | 
3 | Nc1ncnc2[nH]c(N3CCC(Oc4ccccc4C(F)(F)F)CC3)nc12 | inactive | inactive |  |  | 
4 | Fc1ccc(Br)c(OC2CCN(c3ncc4nc[nH]c4n3)CC2)c1 | inactive | inactive |  |  | 
5 | O=c1[nH]c(CO)nc2nc(N3CCC(Oc4ccccc4C(F)(F)F)CC3)sc12 | inactive | inactive | 2 | 16 | 
6 | O=c1[nH]cnc2nc(N3CCC(Oc4ccccc4C(F)(F)F)CC3)sc12 | inactive | inactive | 7 | 29 | 
7 | Fc1ccc(Br)c(OC2CCN(c3ncnc4nc[nH]c34)CC2)c1 |  |  | 1 | < 39 | 
8 | O=C(O)CCc1nc2nc(N3CCC(Oc4cc(F)ccc4Br)CC3)sc2c(=O)[nH]1 |  |  | 266 | 24300 | Ratio [4]: 31; Ratio [5]: 22; IC50 (Acyl-CoA desaturase 1 [6]): 168 nM; Ratio IC50 (HepG2 [7]): 145; Ratio IC50 (HepG2 [8]): 91; Papp [9]: 2 ×10⁻⁶ cm/s; inhibition (Mus musculus [10]): inactive; concentration at 3 h [11]: 3.3 µM; concentration at 3 h [12]: 0.2 µM
9 | Fc1ccc(Br)c(OC2CCN(c3ncnc4[nH]cnc34)CC2)c1 | inactive | inactive |  |  | 
10 | Cc1nc2nc(N3CCC(Oc4ccccc4C(F)(F)F)CC3)sc2c(=O)[nH]1 | inactive | inactive | 8 | 59 | AUC(0-t) at 24 h [13]: 30 µM·h; concentration at 6 h [14]: 21.8 µM; Ratio [5]: 7; Ratio [15]: 1.1; Drug uptake [16]: Not Active
11 | O=C(O)CNc1nc2cnc(N3CCC(Oc4cc(F)ccc4Br)CC3)nc2s1 |  |  | 4 | 168 | Ratio [4]: 41; Ratio [5]: 145; Ratio [15]: 21; IC50 (Acyl-CoA desaturase 1 [6]): 158 nM; Ratio IC50 (HepG2 [7]): 1; Ratio IC50 (HepG2 [8]): 42; inhibition in vivo at 30 mg/kg (Mus musculus [17]): 72%; concentration at 3 h [18]: 4.1 µM; concentration at 3 h [19]: 0.2 µM
12 | FC(F)(F)c1ccccc1OC1CCN(c2nc3ncccc3s2)CC1 | inactive | inactive | 83 | 755 | 
13 | O=c1[nH]c(N2CCC(Oc3ccccc3C(F)(F)F)CC2)nc2[nH]cnc12 | inactive | inactive | 97 | 378 | 
14 | Fc1ccc(Br)c(OC2CCN(c3nc4ccccc4s3)CC2)c1 | inactive | inactive | 477 | 10600 | 
15 | O=c1[nH]ccc2nc(N3CCC(Oc4ccccc4C(F)(F)F)CC3)sc12 | inactive | inactive | 85 | 268 | 
16 | O=c1[nH]c2cnc(N3CCC(Oc4ccccc4C(F)(F)F)CC3)nc2[nH]1 |  |  | 38 | 319 | concentration at 6 h [14]: 24.7 µM; Ratio [4]: 3.6; Ratio [5]: 4.4; Ratio [15]: 0.8
17 | FC(F)(F)c1ccccc1OC1CCN(c2ncnc3nc[nH]c23)CC1 |  |  | 10 | 48 | 
18 | Nc1nc2cnc(N3CCC(Oc4cc(F)ccc4Br)CC3)nc2s1 | inactive | inactive | 1 | 17 | 
19 | O=C(O)COc1nc2cnc(N3CCC(Oc4cc(F)ccc4Br)CC3)nc2s1 |  |  | 7 | 53 | Ratio [4]: 173; Ratio [5]: 403; Ratio [15]: 3; IC50 (Acyl-CoA desaturase 1 [6]): 348 nM; Ratio IC50 (HepG2 [7]): < 1; Ratio IC50 (HepG2 [8]): 7
20 | Nc1ncnc2nc(N3CCC(Oc4ccccc4C(F)(F)F)CC3)sc12 | inactive | inactive | 56 |  | 
21 | Oc1nc2cnc(N3CCC(Oc4ccccc4C(F)(F)F)CC3)nc2[nH]1 | inactive | inactive |  |  | 
22 | NC(=O)c1cnc(N2CCN(C(=O)c3ccccc3C(F)(F)F)CC2)s1 |  |  |  |  | AUC(0-t) at 24 h [13]: 11 µM·h
23 | Fc1ccc(Br)c(OC2CCN(c3ncc4[nH]cnc4n3)CC2)c1 |  |  | 3 | 47 | 
24 | FC(F)(F)c1ccccc1OC1CCN(c2ncc3[nH]cnc3n2)CC1 |  |  | 10 | 257 | 
25 | Cc1ncc2sc(N3CCC(Oc4ccccc4C(F)(F)F)CC3)nc2n1 | inactive | inactive | 54 | 182 | 

Source: ChEMBL document CHEMBL1833926, “Bicyclic heteroaryl inhibitors of stearoyl-CoA desaturase: from systemic to liver-targeting inhibitors” (Bioorg Med Chem Lett, 2011)
